Activity calls are given as the source filed them. The rule behind the calls is not given here.
Tested on: not listed separately
Test: Plasma concentration in BALB/c mouse assessed as time until the compound becomes undetectable at 25 mg/kg, po via gavage […]
Assay type: ADME, organism-based
Details: in vivo
In short: (§1)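 Single oral gavage dose of 25 mg/kg in BALB/c mice; blood sampled at 1, 2, 4, 6, 10, 16, 24 h. Plasma is diluted in PBS with ketoconazole internal standard, extracted with 80% acetonitrile, dried and redissolved. Analysed by reversed-phase HPLC with UV at 291/250 nm, 0.1 μM detection limit. Lifetime is time until undetectable.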

Structure (SMILES) | Time [h]
O=C(N[C@@H](Cn1ccnc1)c1ccc(-c2ccc(F)cc2)cc1Cl)c1ccc(-c2nnc(-c3ccccn3)o2)cc1 | 10
O=C(N[C@@H](Cn1ccnc1)c1ccc(-c2ccc(F)cc2)cc1Cl)c1ccc(-c2nnc(-c3ccccc3)o2)cc1 | 16
O=C(N[C@@H](Cn1ccnc1)c1ccc(Cl)cc1Cl)c1ccc(-c2nnc(-c3ccc(OCC(F)(F)F)cc3F)o2)cc1 | 6

Tested on: not listed separately
Test: Intrinsic clearance in Sprague-Dawley rat liver microsomes at 1 uM preincubated for 5 mins followed by NADPH addition and measured after 45 mins by LC/MS/MS analysis
Assay type: ADME, microsome
Details: read-out: CLH

Structure (SMILES) | CLint scaled at 1 µM [mL/min/kg]
O=C(N[C@@H](Cn1ccnc1)c1ccc(-c2ccc(F)cc2)cc1Cl)c1ccc(-c2nnc(-c3ccccn3)o2)cc1 | 29.7
O=C(N[C@@H](Cn1ccnc1)c1ccc(-c2ccc(F)cc2)cc1Cl)c1ccc(-c2nnc(-c3ccccc3)o2)cc1 | 35.5

Tested on: not listed separately
Test: Intrinsic clearance in CD1 mouse liver microsomes at 1 uM preincubated for 5 mins followed by NADPH addition and measured after 45 mins by LC/MS/MS analysis
Assay type: ADME, microsome
Details: read-out: CLH

Structure (SMILES) | CLint scaled at 1 µM [mL/min/kg]
O=C(N[C@@H](Cn1ccnc1)c1ccc(-c2ccc(F)cc2)cc1Cl)c1ccc(-c2nnc(-c3ccccn3)o2)cc1 | 105
O=C(N[C@@H](Cn1ccnc1)c1ccc(-c2ccc(F)cc2)cc1Cl)c1ccc(-c2nnc(-c3ccccc3)o2)cc1 | 59.8

Tested on: not listed separately
Test: Drug uptake in BALB/c mouse lungs at 25 mg/kg, po via gavage measured after 4 hrs post dose by […]
Assay type: ADME, organism-based, Lung
Details: read-out: Drug uptake
In short: (§2)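 BALB/c mice get a single oral gavage dose of 25 mg/kg; tissues are collected 4 h post-dose. About 100 mg tissue is diluted 5-fold in PBS and homogenized. Homogenate is extracted as for plasma (ketoconazole internal standard, acetonitrile extraction) and quantified by HPLC-UV at 291 nm, 0.1 μM detection limit, n=2.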

Structure (SMILES) | concentration at 4 h [µM]
O=C(N[C@@H](Cn1ccnc1)c1ccc(-c2ccc(F)cc2)cc1Cl)c1ccc(-c2nnc(-c3ccccn3)o2)cc1 | 0.6
O=C(N[C@@H](Cn1ccnc1)c1ccc(-c2ccc(F)cc2)cc1Cl)c1ccc(-c2nnc(-c3ccccc3)o2)cc1 | 18
O=C(N[C@@H](Cn1ccnc1)c1ccc(Cl)cc1Cl)c1ccc(-c2nnc(-c3ccc(OCC(F)(F)F)cc3F)o2)cc1 | 38

Tested on: not listed separately
Test: Lipophilicity, log P of the compound
Assay type: physicochemical
Details: octanol/water

Structure (SMILES) | logP
O=C(N[C@@H](Cn1ccnc1)c1ccc(-c2ccc(F)cc2)cc1Cl)c1ccc(-c2nnc(-c3ccccn3)o2)cc1 | 4.93

Tested on: not listed separately
Test: Half life in Sprague-Dawley rat liver microsomes at 1 uM preincubated for 5 mins followed by NADPH addition and measured by LC/MS/MS analysis
Assay type: ADME, microsome
Details: microsomes, 1 µM

Structure (SMILES) | t1/2 [h]
O=C(N[C@@H](Cn1ccnc1)c1ccc(-c2ccc(F)cc2)cc1Cl)c1ccc(-c2nnc(-c3ccccn3)o2)cc1 | 1.58
O=C(N[C@@H](Cn1ccnc1)c1ccc(-c2ccc(F)cc2)cc1Cl)c1ccc(-c2nnc(-c3ccccc3)o2)cc1 | 1.32
O=C(N[C@@H](Cn1ccnc1)c1ccc(Cl)cc1Cl)c1ccc(-c2nnc(-c3ccc(OCC(F)(F)F)cc3F)o2)cc1 | 0.8

Tested on: not listed separately
Test: Maximum plasma concentration in BALB/c mouse at 25 mg/kg, po via gavage by […]
Assay type: ADME, organism-based
Design: dose 25 mg/kg, route oral
Details: not given
In short: as §1

Structure (SMILES) | Cmax [µM]
O=C(N[C@@H](Cn1ccnc1)c1ccc(-c2ccc(F)cc2)cc1Cl)c1ccc(-c2nnc(-c3ccccn3)o2)cc1 | 5
O=C(N[C@@H](Cn1ccnc1)c1ccc(-c2ccc(F)cc2)cc1Cl)c1ccc(-c2nnc(-c3ccccc3)o2)cc1 | 13
O=C(N[C@@H](Cn1ccnc1)c1ccc(Cl)cc1Cl)c1ccc(-c2nnc(-c3ccc(OCC(F)(F)F)cc3F)o2)cc1 | 7

Tested on: not listed separately
Test: Drug uptake in BALB/c mouse liver at 25 mg/kg, po via gavage measured after 4 hrs post dose by […]
Assay type: ADME, organism-based
Details: read-out: Drug uptake
In short: as §2

Structure (SMILES) | concentration at 4 h [µM]
O=C(N[C@@H](Cn1ccnc1)c1ccc(-c2ccc(F)cc2)cc1Cl)c1ccc(-c2nnc(-c3ccccn3)o2)cc1 | 3
O=C(N[C@@H](Cn1ccnc1)c1ccc(-c2ccc(F)cc2)cc1Cl)c1ccc(-c2nnc(-c3ccccc3)o2)cc1 | 20
O=C(N[C@@H](Cn1ccnc1)c1ccc(Cl)cc1Cl)c1ccc(-c2nnc(-c3ccc(OCC(F)(F)F)cc3F)o2)cc1 | 32

Tested on: not listed separately
Test: Half life in CD1 mouse liver microsomes at 1 uM preincubated for 5 mins followed by NADPH addition and measured by LC/MS/MS analysis
Assay type: ADME, microsome
Details: mouse, microsomes, 1 µM

Structure (SMILES) | t1/2 [h]
O=C(N[C@@H](Cn1ccnc1)c1ccc(-c2ccc(F)cc2)cc1Cl)c1ccc(-c2nnc(-c3ccccn3)o2)cc1 | 0.867
O=C(N[C@@H](Cn1ccnc1)c1ccc(-c2ccc(F)cc2)cc1Cl)c1ccc(-c2nnc(-c3ccccc3)o2)cc1 | 1.52

Tested on: not listed separately
Test: Intrinsic clearance in human liver microsomes at 1 uM preincubated for 5 mins followed by NADPH addition and measured after 45 mins by LC/MS/MS analysis
Assay type: ADME, microsome
Details: read-out: CLH

Structure (SMILES) | CLint scaled at 1 µM [mL/min/kg]
O=C(N[C@@H](Cn1ccnc1)c1ccc(-c2ccc(F)cc2)cc1Cl)c1ccc(-c2nnc(-c3ccccn3)o2)cc1 | 22.3
O=C(N[C@@H](Cn1ccnc1)c1ccc(-c2ccc(F)cc2)cc1Cl)c1ccc(-c2nnc(-c3ccccc3)o2)cc1 | 13.9

Tested on: not listed separately
Test: Drug uptake in BALB/c mouse blood at 25 mg/kg, po via gavage measured after 4 hrs post dose by […]
Assay type: ADME, organism-based
Details: read-out: Drug uptake
In short: as §2

Structure (SMILES) | concentration at 4 h [µM]
O=C(N[C@@H](Cn1ccnc1)c1ccc(-c2ccc(F)cc2)cc1Cl)c1ccc(-c2nnc(-c3ccccn3)o2)cc1 | 1
O=C(N[C@@H](Cn1ccnc1)c1ccc(-c2ccc(F)cc2)cc1Cl)c1ccc(-c2nnc(-c3ccccc3)o2)cc1 | 12
O=C(N[C@@H](Cn1ccnc1)c1ccc(Cl)cc1Cl)c1ccc(-c2nnc(-c3ccc(OCC(F)(F)F)cc3F)o2)cc1 | 3

Tested on: not listed separately
Test: Hepatic clearance in CD1 mouse liver microsomes at 1 uM preincubated for 5 mins followed by NADPH addition and measured after 45 mins by LC/MS/MS analysis
Assay type: ADME, microsome
Details: not given

Structure (SMILES) | CLhep predicted at 1 µM [mL/min/kg]
O=C(N[C@@H](Cn1ccnc1)c1ccc(-c2ccc(F)cc2)cc1Cl)c1ccc(-c2nnc(-c3ccccn3)o2)cc1 | 48.4
O=C(N[C@@H](Cn1ccnc1)c1ccc(-c2ccc(F)cc2)cc1Cl)c1ccc(-c2nnc(-c3ccccc3)o2)cc1 | 35.9

Molecular target: Lanosterol 14-alpha-demethylase (Trypanosoma brucei brucei (strain 927/4 GUTat10.1)) (UniProt Q385E8)
Sequence (Q385E8 1-481): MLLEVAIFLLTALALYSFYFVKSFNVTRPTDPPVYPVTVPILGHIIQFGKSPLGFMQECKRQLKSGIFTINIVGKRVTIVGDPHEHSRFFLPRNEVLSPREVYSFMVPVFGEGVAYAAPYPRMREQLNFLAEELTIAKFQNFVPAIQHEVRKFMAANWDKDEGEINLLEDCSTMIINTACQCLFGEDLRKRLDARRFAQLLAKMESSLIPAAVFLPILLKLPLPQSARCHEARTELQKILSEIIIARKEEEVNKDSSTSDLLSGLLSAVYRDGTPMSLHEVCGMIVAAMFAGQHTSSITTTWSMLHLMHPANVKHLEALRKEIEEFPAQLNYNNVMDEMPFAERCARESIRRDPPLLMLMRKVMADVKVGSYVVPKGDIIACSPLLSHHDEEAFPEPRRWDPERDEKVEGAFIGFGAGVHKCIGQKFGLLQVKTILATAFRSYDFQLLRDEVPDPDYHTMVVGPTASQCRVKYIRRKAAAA
Test: Inhibition of Trypanosoma brucei […] CYP51 expressed in Escherichia coli using [3-3H]-obtusifoliol as substrate after 60 mins by LC-MS analysis
Details: not given
In short: (§3)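 Reconstituted reaction: 1 μM purified CYP51, 2 μM T. brucei NADPH-P450 reductase, 100 μM dilauroylphosphatidylcholine, isocitrate dehydrogenase/isocitrate regeneration, 50 mM K phosphate pH 7.2, 10% glycerol. [3-3H]sterol substrate at 50 μM final (eburicol for T. cruzi; obtusifoliol for T. brucei and L. infantum) with inhibitor at 1.1 μM final. Preincubate 60 s at 37 °C, start with 100 μM NADPH, run 60 min, EtOAc extraction. Gives % inhibition of 14α-demethylation, triplicate, mean ± SD.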

Structure (SMILES) | inhibition
O=C(N[C@@H](Cn1ccnc1)c1ccc(Cl)cc1Cl)c1ccc(-c2nnc(-c3ccc(OCC(F)(F)F)cc3F)o2)cc1 | Active

Tested on: not listed separately
Test: Hepatic clearance in human liver microsomes at 1 uM preincubated for 5 mins followed by NADPH addition and measured after 45 mins by LC/MS/MS analysis
Assay type: ADME, microsome
Details: not given

Structure (SMILES) | CLhep predicted at 1 µM [mL/min/kg]
O=C(N[C@@H](Cn1ccnc1)c1ccc(-c2ccc(F)cc2)cc1Cl)c1ccc(-c2nnc(-c3ccccn3)o2)cc1 | 10.8
O=C(N[C@@H](Cn1ccnc1)c1ccc(-c2ccc(F)cc2)cc1Cl)c1ccc(-c2nnc(-c3ccccc3)o2)cc1 | 8.35

Tested on: not listed separately
Test: Hepatic clearance in Sprague-Dawley rat liver microsomes at 1 uM preincubated for 5 mins followed by NADPH addition and measured after 45 mins by LC/MS/MS analysis
Assay type: ADME, microsome
Details: not given
In short: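 Pooled liver microsomes at 0.5 mg/mL: human (mixed gender), male Sprague-Dawley rat, or male CD-1 mouse, with test compound at 1 μM, triplicate. In vitro t1/2 is scaled to CLint (45 mg microsomes/g liver; 45 g liver/kg scaling factor). CLhep uses well-stirred model with hepatic blood flow 21 (human), 70 (rat), 90 (mouse) mL/min/kg.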

Structure (SMILES) | CLhep predicted at 1 µM [mL/min/kg]
O=C(N[C@@H](Cn1ccnc1)c1ccc(-c2ccc(F)cc2)cc1Cl)c1ccc(-c2nnc(-c3ccccn3)o2)cc1 | 20.8
O=C(N[C@@H](Cn1ccnc1)c1ccc(-c2ccc(F)cc2)cc1Cl)c1ccc(-c2nnc(-c3ccccc3)o2)cc1 | 23.6

Tested on: not listed separately
Test: Drug uptake in BALB/c mouse spleen at 25 mg/kg, po via gavage measured after 4 hrs post dose by […]
Assay type: ADME, organism-based
Details: read-out: Drug uptake
In short: as §2

Structure (SMILES) | concentration at 4 h [µM]
O=C(N[C@@H](Cn1ccnc1)c1ccc(-c2ccc(F)cc2)cc1Cl)c1ccc(-c2nnc(-c3ccccn3)o2)cc1 | 2
O=C(N[C@@H](Cn1ccnc1)c1ccc(-c2ccc(F)cc2)cc1Cl)c1ccc(-c2nnc(-c3ccccc3)o2)cc1 | 6
O=C(N[C@@H](Cn1ccnc1)c1ccc(Cl)cc1Cl)c1ccc(-c2nnc(-c3ccc(OCC(F)(F)F)cc3F)o2)cc1 | 6

Tested on: not listed separately
Test: Drug uptake in BALB/c mouse brain at 25 mg/kg, po via gavage measured after 4 hrs post dose by […]
Assay type: ADME, organism-based
Details: read-out: Drug uptake
In short: as §2

Structure (SMILES) | concentration at 4 h [µM]
O=C(N[C@@H](Cn1ccnc1)c1ccc(-c2ccc(F)cc2)cc1Cl)c1ccc(-c2nnc(-c3ccccn3)o2)cc1 | 0.1
O=C(N[C@@H](Cn1ccnc1)c1ccc(-c2ccc(F)cc2)cc1Cl)c1ccc(-c2nnc(-c3ccccc3)o2)cc1 | 0.2
O=C(N[C@@H](Cn1ccnc1)c1ccc(Cl)cc1Cl)c1ccc(-c2nnc(-c3ccc(OCC(F)(F)F)cc3F)o2)cc1 | 0.15

Tested on: not listed separately
Test: Half life in human liver microsomes at 1 uM preincubated for 5 mins followed by NADPH addition and measured by LC/MS/MS analysis
Assay type: ADME, microsome
Details: microsomes, 1 µM

Structure (SMILES) | t1/2 [h]
O=C(N[C@@H](Cn1ccnc1)c1ccc(-c2ccc(F)cc2)cc1Cl)c1ccc(-c2nnc(-c3ccccn3)o2)cc1 | 0.933
O=C(N[C@@H](Cn1ccnc1)c1ccc(-c2ccc(F)cc2)cc1Cl)c1ccc(-c2nnc(-c3ccccc3)o2)cc1 | 1.5

Molecular target: Sterol 14-alpha demethylase (Trypanosoma cruzi (strain CL Brener)) (UniProt Q7Z1V1)
Sequence (Q7Z1V1 whole entry, looked up): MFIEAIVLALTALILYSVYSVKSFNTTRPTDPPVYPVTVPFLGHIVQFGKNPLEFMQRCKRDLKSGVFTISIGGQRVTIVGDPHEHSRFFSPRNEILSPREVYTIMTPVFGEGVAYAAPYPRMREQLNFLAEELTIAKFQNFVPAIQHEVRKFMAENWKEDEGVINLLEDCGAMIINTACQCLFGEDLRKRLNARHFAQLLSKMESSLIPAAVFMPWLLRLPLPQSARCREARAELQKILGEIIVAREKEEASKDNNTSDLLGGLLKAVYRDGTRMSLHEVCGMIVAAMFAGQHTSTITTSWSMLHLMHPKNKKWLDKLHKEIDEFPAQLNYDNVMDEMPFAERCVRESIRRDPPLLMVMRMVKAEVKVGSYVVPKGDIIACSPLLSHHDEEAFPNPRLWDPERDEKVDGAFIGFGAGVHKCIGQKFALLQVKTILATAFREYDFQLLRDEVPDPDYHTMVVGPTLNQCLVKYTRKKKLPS
Test: Inhibition of Trypanosoma cruzi Y CYP51 expressed in Escherichia coli using [3-3H]-eburicol as substrate after 60 mins by LC-MS analysis
Details: not given
In short: as §3

Structure (SMILES) | inhibition
O=C(N[C@@H](Cn1ccnc1)c1ccc(Cl)cc1Cl)c1ccc(-c2nnc(-c3ccc(OCC(F)(F)F)cc3F)o2)cc1 | Active

Molecular target: Putative lanosterol 14-alpha-demethylase (Leishmania infantum) (UniProt A2TEF2)
Sequence (A2TEF2 1-480): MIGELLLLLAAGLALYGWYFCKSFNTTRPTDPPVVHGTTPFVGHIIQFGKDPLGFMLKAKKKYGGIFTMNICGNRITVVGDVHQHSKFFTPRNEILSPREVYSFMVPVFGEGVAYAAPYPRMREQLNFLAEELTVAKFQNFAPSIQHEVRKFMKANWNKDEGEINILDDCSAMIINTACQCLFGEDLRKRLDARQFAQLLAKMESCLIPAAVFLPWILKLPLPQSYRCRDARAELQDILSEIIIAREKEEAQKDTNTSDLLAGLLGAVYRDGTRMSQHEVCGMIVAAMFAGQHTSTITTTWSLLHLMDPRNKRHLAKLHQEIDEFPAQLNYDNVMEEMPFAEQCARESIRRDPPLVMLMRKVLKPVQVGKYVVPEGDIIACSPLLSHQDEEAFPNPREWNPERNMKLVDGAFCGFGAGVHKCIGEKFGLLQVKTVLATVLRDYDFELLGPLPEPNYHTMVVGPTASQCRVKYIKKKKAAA
Test: Inhibition of Leishmania infantum CYP51 expressed in Escherichia coli using [3-3H]-obtusifoliol as substrate after 60 mins by LC-MS analysis
Details: not given
In short: as §3

Structure (SMILES) | inhibition
O=C(N[C@@H](Cn1ccnc1)c1ccc(Cl)cc1Cl)c1ccc(-c2nnc(-c3ccc(OCC(F)(F)F)cc3F)o2)cc1 | Active

Tested on: not listed separately
Test: Drug uptake in BALB/c mouse heart at 25 mg/kg, po via gavage measured after 4 hrs post dose by […]
Assay type: ADME, organism-based
Details: read-out: Drug uptake
In short: as §2

Structure (SMILES) | concentration at 4 h [µM]
O=C(N[C@@H](Cn1ccnc1)c1ccc(-c2ccc(F)cc2)cc1Cl)c1ccc(-c2nnc(-c3ccccn3)o2)cc1 | 0.1
O=C(N[C@@H](Cn1ccnc1)c1ccc(-c2ccc(F)cc2)cc1Cl)c1ccc(-c2nnc(-c3ccccc3)o2)cc1 | 3
O=C(N[C@@H](Cn1ccnc1)c1ccc(Cl)cc1Cl)c1ccc(-c2nnc(-c3ccc(OCC(F)(F)F)cc3F)o2)cc1 | 6
